# The full list was thinned out, with hits kept by preference.
# PolyA inhibitor: inhibitors of polyadenylation in S. cerevisiae; activity score, % at 12 µM; S. cerevisiae SKY197-pL101 polyadenylation reporter, beta-gal luminescence; efflux-impaired pdr1/pdr3 knockout yeast; score 100 = 6 SD above DMSO; 300,000 tested, 0.02% active;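 active = lowest replicate activity score at least 50, where 100 means six control SD above control mean; inconclusive = lowest score under 50 but half or more replicates reach 50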;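 also: yeast exposed to compound for 9 h at 30 °C; higher score means more reporter readthrough which indicates perturbed polyadenylation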
# L major viab: Leishmania major promastigote growth inhibition | 200,000 tested, 9% active | Leishmania major promastigotes, resazurin fluorescence viability | inhibition, % at 10 µM | AID 1063; in the data active = inhibition above about 50%;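 also: promastigotes grown with compound for 44 hours at 28 °C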
# NLRP3 yeast inh: inhibitors of NALP3 inflammasome in yeast; 330,000 tested, 0.39% active; inhibition, % at 10 µM; Yeast reconstituted NLRP3/ASC/caspase-1, beta-gal luminescence, 24 h;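 active = inhibition of 50% or more; inactive = inhibition below 50%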;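 also: plate controls were induced DMSO wells for no effect and uninduced yeast grown without galactose for full effect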
# T cruzi repl: T. cruzi replication inhibition. T. cruzi beta-gal in NIH3T3, luminescence, 90 h. inhibition, % (test concentration not listed). 300,000 tested, 1.4% active. AID 1885;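 active = mean inhibition across valid replicates above about 55%, limit read from the data; inconclusive = mean below that limit but half or more replicates reach it; inactive = mean below it, under half of replicates reach it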;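 also: signal also drops with host cell toxicity which is not excluded here; 0% = plate median of DMSO wells and 100% = zero luminescence signal; higher percent means less beta-gal luminescence so fewer parasites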
#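 assay system = mouse NIH/3T3 fibroblasts infected with β-gal-expressing T. cruzi Tulahuen C4 | input = 5,000 NIH/3T3 host cells per well | buffer or medium = DMEM plus 2% FBS | timing = 3 h host attachment, then at least 90 h co-culture | measured by = GalScreen luminescence, 60 min | evaluation = luminescence reflecting intracellular parasite burden, expressed as percent inhibition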
# NALP1 yeast inh: NALP1 inhibition. S. cerevisiae NALP1/ASC/caspase-1 growth, X-gal OD620, 72 h. inhibition, % at 10 µM. 280,000 tested, 0.61% active. AID 2071; in the data active = inhibition mostly above about 24%, no sharp cut-off; inactive = mostly below about 32%
# Calb FLC: affects C. albicans growth with fluconazole. C. albicans CaCi-2 (fluconazole-resistant clinical isolate) + fluconazole, Alamar Blue growth, 48 h. growth inhibition, % (no concentration beside the values). 300,000 tested, 0.57% active;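 active = growth inhibition above about 58% in most replicates, limit read from the data, passing the limit was not always enough; inconclusive = exactly half the replicates above a set limit; inactive = most replicates below a set limit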;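 also: all wells also contain fluconazole at 8 µg/ml as a sub-toxic cotreatment; 0% = median of DMSO wells and 100% = median of geldanamycin control wells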
# Starred values were filed as active, the others as inactive; ? = inconclusive; . = no result shown.
SMILES,PolyA inhibitor,L major viab,NLRP3 yeast inh,T cruzi repl,NALP1 yeast inh,Calb FLC
O=C(CCl)Nc1ncc(S(=O)(=O)c2ccc([N+](=O)[O-])cc2)s1,.,.,4.8,.,.,.
O=C(Nc1scc(-c2ccc(F)cc2)c1C(=O)O)c1ccco1,13.7,-1.1,22.4,-7.8,-0.7,1.3
C/C(=N\NC(=O)c1cc(-c2cccnc2)nc2ccccc12)c1ccccc1O,-10.1,37.4,1.6,63.4*,-12.9,-14.6
COc1ccc(CCNC(=O)c2ccccc2N(C)S(=O)(=O)c2ccccc2)cc1,-40.9,80.3*,4.7,32.5,23.0,5.3
CC1(C)SC(=S)N(Cc2ccc3c(c2)OCO3)C1N(O)C(=O)NC1CCCCC1 (configuration not stated),-0.8,81.5*,13.6,15.2,8.6,2.4
CCn1c(=O)c(C(=O)Nc2ncccc2O)c(O)c2ccccc21,-4.3,.,20.2,-1.5,-4.2,31.9
CCCCCCCCCCOC(=O)Cn1c(COc2cccc(C)c2)[n+](C)c2ccccc21,-7.2,.,24.4,57.8*,8.1,49.1
Cc1ccc2oc(C(Cl)(Cl)Cl)cc(=O)c2c1,-13.4,56.3*,23.7,3.6,-4.0,35.5
CCOc1ccc(S(=O)(=O)NCC2CCCO2)c2ccccc12 (configuration not stated),5.2,.,15.8,-1.9,-9.4,19.1
COc1cc(C2NCC(c3ccc(Cl)cc3Cl)c3c2[nH]c2ccccc32)cc(OC)c1OC (configuration not stated),0.7,99.3*,15.1,42.7,38.3,0.7
CSc1ccccc1NC(=O)c1cc(-c2cccnc2)nc2ccc(Br)cc12,1.6,21.4,23.1,69.3*,10.2,-1.8
CCn1c(SCC(=O)Nc2cc(C)on2)nnc1-c1ccco1,8.0,-5.7,2.7,-1.7,38.9*,3.0
COc1cc(C(=O)Nc2nc3ccccc3[nH]2)ccc1OC(F)F,8.6,.,7.2,8.3,-2.7,7.7
O=C1C2C3C=CC(C4CC34)C2C(=O)N1/N=C/c1ccc(-c2ccc(Cl)cc2[N+](=O)[O-])o1 (configuration not stated),6.4,59.4*,11.4,12.3,13.0,11.4
CCCCC1CCC(C(=O)N(CCOC)c2c(N)n(CC(C)C)c(=O)[nH]c2=O)CC1 (configuration not stated),.,.,-1.4,.,.,.
COc1ccccc1N(C)S(=O)(=O)c1ccc(Cl)c(C(=O)OCc2c(C)noc2C)c1,-6.6,53.1*,14.5,5.8,-0.6,-3.3
COc1ccccc1OCCCOc1c(C)cc(C)cc1Br,1.7,36.9,12.7,12.9,2.2,-1.6
O=c1c(Cl)c(NCc2ccccc2Cl)cnn1C12CC3CC(CC(C3)C1)C2,-27.3,83.5*,37.4,22.3,25.6,58.7
Fc1ccc(Nc2nc(-c3ccncc3)nc3ccccc23)cc1F,-41.5,81.0*,17.4,?,5.8,-12.4
O=S(=O)(NCCc1ccccc1)c1ccc(F)cc1,2.4,.,24.9,-12.0,3.7,-11.3
O=C(CCCOc1ccccc1)N1CCCCC1,5.9,-5.0,16.3,6.7,32.6*,1.2
COc1ccccc1CNC(=O)COC(=O)/C=C/c1cccs1,4.3,50.7*,3.1,-6.9,24.4,-12.3
CCOc1ccc(S(=O)(=O)N2CCC(C(=O)N3CCN(c4ccccc4F)CC3)CC2)cc1C,9.9,.,19.3,4.6,16.4,0.0
CC1(C)C(c2ccco2)=[N+]([O-])C2(CCCCC2=O)N1O (configuration not stated),1.9,-7.9,5.7,-0.1,-5.9,-2.6
O=C(COc1ccc(Br)cc1)N(CCO)CCO,-15.8,-1.6,-4.0,0.2,-11.7,-4.9
SMILES,PolyA inhibitor,L major viab,NLRP3 yeast inh,T cruzi repl,NALP1 yeast inh,Calb FLC
Cc1cc2n(n1)C(c1ccc3c(c1)OCO3)Nc1c(C)cccc1-2 (configuration not stated),-22.8,98.8*,-6.5,8.1,-7.3,-21.4
O=C(/C=C/c1ccccc1)Nc1nc(-c2ccncc2)cs1,9.9,9.1,25.5,66.2*,-4.0,4.6
CSc1cccc(N2CC(C(=O)Nc3cccc(S(=O)(=O)N4CCCC4)c3)CC2=O)c1 (configuration not stated),7.8,.,24.9,-16.0,.,-11.4
Cc1nn(C)cc1C(C(=O)NC1CCCCC1)N(C(=O)Cc1cccs1)c1ccc(Cl)cc1 (configuration not stated),16.6,85.1*,-7.7,-8.6,19.9,-2.9
CCn1cc2nc(SCC(=O)Nc3ccccc3F)n(Cc3ccccc3)c(=O)c2n1,6.0,.,19.7,24.2,22.6,-3.0
C/C(=N\N1C(=O)CSC1=S)c1ccc(Br)cc1,0.1,-11.8,-2.0,-11.2,-7.5,73.0*
CCc1ccc(Nc2nnc(SCC(=O)Nc3cccnc3Cl)s2)cc1,-7.1,90.1*,15.9,-10.7,29.1,-0.1
CC1=CC(C)(C)Nc2ccc(OC(=O)CCN3C(=O)c4ccccc4C3=O)cc21,0.0,78.7*,14.0,-14.5,23.1,42.9
COc1ccc(CN2CCNC(=O)C2CC(=O)NCCc2nc(C)c3c(n2)CCC3)cc1C (configuration not stated),27.8,.,18.9,10.6,4.4,-9.0
Cc1ccc(SCC(=O)N/N=C/c2ccco2)cc1,-7.8,.,11.1,-11.9,-5.0,5.2
COc1cccc(CC2(CO)CCCN(Cc3[nH]c4ccc(C)cc4c3C)C2)c1 (configuration not stated),2.9,49.7,5.4,49.8,5.9,-8.7
CC(C)CN1CCN(Cc2cccc3cccnc23)CC1CCO (configuration not stated),4.5,3.3,-11.3,2.6,-5.7,4.9
CCC(=O)NC1CC2CCCC(C1)N2Cc1ccc(C)cc1 (configuration not stated),-2.4,.,8.8,5.8,-16.2,-4.8
COCCn1nnnc1C(c1cccs1)N1CCN(c2nc3ccccc3s2)CC1 (configuration not stated),-15.4,94.8*,1.9,13.5,13.6,12.0
Fc1ccc(-n2c(-c3ccc4ccccc4n3)n[nH]c2=S)cc1Cl,-13.8,4.9,7.4,1.8,-20.6,-8.1
O=C(NCc1ccco1)c1cnn2c(C(F)F)cc(-c3ccccc3)nc12,-5.6,0.5,23.0,19.1,15.0,3.0
Cc1ccc(NC2CCCN(C(=O)c3ccc(C)c(N4CCNC4=O)c3)C2)cc1C (configuration not stated),16.7,.,1.2,6.7,9.5,-0.7
COc1ccc(CNC(=O)CN(C(=O)CCC(=O)Nc2ccccn2)c2ccc(C)cc2)cc1,-13.2,.,0.5,12.3,8.1,5.2
COc1ccc(/C=C/C(=O)c2ccc(C(=O)/C=C/c3ccc(OC)c(OC)c3)cc2)cc1OC,2.3,.,19.6,?,22.1,5.3
CCOC(=O)C1=C(C)N=c2s/c(=C\c3ccc(C(=O)O)cc3)c(=O)n2C1c1ccc(F)cc1 (configuration not stated),-19.2,.,12.0,1.5,-12.1,7.6
N#C/C(=C\c1ccc(OCC(N)=O)cc1)c1ccccc1,-4.6,58.2*,28.3,-2.0,8.6,-17.4
